Source: ChEMBL document CHEMBL4673287, “Synthesis and biological evaluation of novel antipsychotic trans-4-(2-(1,2,4,5-tetrahydro-3H-benzo[d]azepin-3-yl)ethyl)cyclohexan-1-amine derivatives targeting dopamine/serotonin receptor subtypes” (Bioorg Med Chem Lett, 2021)
pKi: −log10 of the molar value.

Experiments:
D(3) dopamine receptor [1] = target: T1, D(3) dopamine receptor (Homo sapiens, UniProt P35462); assay: Displacement of [3H]methyl-spiperone from recombinant human D3 receptor expressed in CHO cells; type: cell-based
D(2) dopamine receptor [2] = target: T2, D(2) dopamine receptor (Homo sapiens, UniProt P14416); assay: Displacement of [3H]-spiperone from recombinant human D2L receptor expressed in CHO cells; type: cell-based
How it was run: (§1)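 Eight-concentration displacement curves, two independent experiments in duplicate, value is the mean Ki.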

[3] = target: T3, 5-hydroxytryptamine receptor 2A (Homo sapiens, UniProt P28223); assay: Displacement of [3H]ketanserin from recombinant human 5-HT2A receptor expressed in human HEK293 cells at 10 uM relative to control; type: cell-based
[4] = target: T4, 5-hydroxytryptamine receptor 1A (Homo sapiens) (UniProt P08908); assay: Displacement of [3H]OH-DPAT from recombinant human 5-HT1A receptor expressed in human HEK293 cells at 10 uM relative to control; type: cell-based
T4 sequence (whole entry): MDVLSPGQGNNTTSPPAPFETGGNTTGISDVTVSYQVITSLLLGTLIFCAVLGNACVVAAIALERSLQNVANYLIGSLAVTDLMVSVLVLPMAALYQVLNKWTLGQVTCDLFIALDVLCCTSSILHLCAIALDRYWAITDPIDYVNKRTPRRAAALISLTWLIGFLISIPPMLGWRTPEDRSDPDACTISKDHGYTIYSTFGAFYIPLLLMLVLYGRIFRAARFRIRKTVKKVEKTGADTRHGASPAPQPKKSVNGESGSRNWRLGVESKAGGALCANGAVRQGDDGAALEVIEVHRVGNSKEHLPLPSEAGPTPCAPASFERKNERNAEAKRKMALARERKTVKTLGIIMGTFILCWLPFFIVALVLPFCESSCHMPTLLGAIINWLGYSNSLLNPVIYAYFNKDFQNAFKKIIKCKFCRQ

[5] = target: Histamine H1 receptor (Homo sapiens) (UniProt P35367); assay: Displacement of [3H]-pyrilamine from human H1 histamine receptor expressed in human HEK293 cells at 10 uM relative to control; type: cell-based
[6] = target: Adrenergic receptor alpha-1 (Rattus norvegicus) (UniProt P15823+P23944+P43140); assay: Displacement of [3H]-prazosin from adrenergic alpha1 in rat cerebral cortex at 10 uM relative to control; type: tissue-based
Rattus norvegicus = assay: Antipsychotic activity in orally dosed Sprague-Dawley rat assessed as inhibition of PCP-induced hyperactivity administered 20 mins before PCP stimulation and measured after 1 hr; type: functional, organism-based; details: dose 1-10 mg/kg, time 80.0 min
How it was run: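 Male Sprague-Dawley rats dosed orally 20 min before PCP (5 mg/kg) injection. Locomotor activity recorded for 1 h after PCP, read as total travel distance. Mean ± standard error of the mean, n = 8-10 per group.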

[7] = Metabolic stability in rat liver microsomes assessed as intrinsic clearance; type: ADME, Microsome; details: read-out: CLH
[8] = Metabolic stability in human liver microsomes assessed as intrinsic clearance; type: ADME, Microsome; details: read-out: CLH
[9] = Metabolic stability in rat liver microsomes assessed as half life; type: ADME, Microsome
[10] = Metabolic stability in human liver microsomes assessed as half life; type: ADME, Microsome
[11] = target: T3, 5-hydroxytryptamine receptor 2A; assay: Displacement of [3H]ketanserin from recombinant human 5-HT2A receptor expressed in human HEK293 cells; type: cell-based; how it was run: as §1
[12] = target: T5, 5-hydroxytryptamine receptor 1A (Homo sapiens, UniProt P08908); assay: Displacement of [3H]OH-DPAT from recombinant human 5-HT1A receptor expressed in human HEK293 cells; type: cell-based; how it was run: as §1
T5 sequence (P08908 whole entry): T4 sequence (whole entry)

D(3) dopamine receptor [13] = target: T1, D(3) dopamine receptor; assay: Displacement of [3H]methyl-spiperone from recombinant human D3 receptor expressed in CHO cells at 10 uM relative to control; type: cell-based
D(2) dopamine receptor [14] = target: T2, D(2) dopamine receptor; assay: Displacement of [3H]-spiperone from recombinant human D2L receptor expressed in CHO cells at 10 uM relative to control; type: cell-based

T2 sequence (P14416 whole entry): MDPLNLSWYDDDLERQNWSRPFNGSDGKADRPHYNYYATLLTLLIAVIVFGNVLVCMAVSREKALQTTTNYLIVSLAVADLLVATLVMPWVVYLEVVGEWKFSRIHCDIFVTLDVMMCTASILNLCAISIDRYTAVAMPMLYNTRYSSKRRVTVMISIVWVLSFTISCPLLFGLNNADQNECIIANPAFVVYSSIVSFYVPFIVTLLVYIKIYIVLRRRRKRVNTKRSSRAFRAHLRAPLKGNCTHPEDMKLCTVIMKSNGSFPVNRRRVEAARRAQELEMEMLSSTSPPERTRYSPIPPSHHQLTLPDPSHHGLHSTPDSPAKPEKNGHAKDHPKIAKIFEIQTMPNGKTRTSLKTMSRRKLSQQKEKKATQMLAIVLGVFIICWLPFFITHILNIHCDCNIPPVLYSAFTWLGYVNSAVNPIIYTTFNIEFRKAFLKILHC
Histamine H1 receptor (Homo sapiens), sequence (P35367 whole entry): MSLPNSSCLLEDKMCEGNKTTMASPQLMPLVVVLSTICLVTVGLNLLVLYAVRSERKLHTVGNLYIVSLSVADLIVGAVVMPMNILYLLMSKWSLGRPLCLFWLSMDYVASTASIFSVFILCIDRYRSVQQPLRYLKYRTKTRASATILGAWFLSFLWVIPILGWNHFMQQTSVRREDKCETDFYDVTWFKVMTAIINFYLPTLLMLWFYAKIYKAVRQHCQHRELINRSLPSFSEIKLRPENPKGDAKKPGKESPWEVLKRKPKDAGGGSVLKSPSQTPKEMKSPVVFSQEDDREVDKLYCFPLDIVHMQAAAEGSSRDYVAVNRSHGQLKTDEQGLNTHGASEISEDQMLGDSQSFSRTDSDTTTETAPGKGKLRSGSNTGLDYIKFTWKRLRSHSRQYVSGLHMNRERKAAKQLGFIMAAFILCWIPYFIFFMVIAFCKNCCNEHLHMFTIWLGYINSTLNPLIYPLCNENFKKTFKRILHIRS
T1 sequence (P35462 whole entry): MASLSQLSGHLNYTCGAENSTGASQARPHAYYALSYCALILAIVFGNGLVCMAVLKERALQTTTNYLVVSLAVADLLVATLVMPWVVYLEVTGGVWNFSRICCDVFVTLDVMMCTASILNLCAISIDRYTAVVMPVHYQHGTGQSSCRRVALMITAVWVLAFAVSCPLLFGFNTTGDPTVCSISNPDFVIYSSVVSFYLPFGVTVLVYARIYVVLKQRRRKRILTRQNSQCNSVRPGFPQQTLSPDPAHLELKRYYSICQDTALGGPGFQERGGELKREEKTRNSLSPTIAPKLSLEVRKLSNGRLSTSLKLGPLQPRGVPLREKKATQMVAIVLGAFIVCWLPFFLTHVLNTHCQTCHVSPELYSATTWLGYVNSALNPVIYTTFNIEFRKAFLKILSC
T3 sequence (P28223 whole entry): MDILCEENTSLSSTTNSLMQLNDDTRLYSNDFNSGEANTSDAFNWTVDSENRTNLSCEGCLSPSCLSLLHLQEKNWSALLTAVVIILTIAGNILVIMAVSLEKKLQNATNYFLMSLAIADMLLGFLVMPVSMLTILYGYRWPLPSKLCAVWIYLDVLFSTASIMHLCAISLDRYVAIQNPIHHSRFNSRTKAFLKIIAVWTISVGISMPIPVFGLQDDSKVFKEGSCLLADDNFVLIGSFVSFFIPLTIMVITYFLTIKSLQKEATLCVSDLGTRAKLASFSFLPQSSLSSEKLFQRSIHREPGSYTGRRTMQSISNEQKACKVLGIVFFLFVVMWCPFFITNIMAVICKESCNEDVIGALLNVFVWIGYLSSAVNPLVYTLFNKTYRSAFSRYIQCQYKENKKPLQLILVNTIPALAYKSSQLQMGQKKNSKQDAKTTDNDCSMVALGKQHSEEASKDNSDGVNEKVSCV

Compound	pKi (D(3) dopamine receptor [1])	pKi (D(2) dopamine receptor [2])	inhibition [3]	inhibition [5]	inhibition [6]	pKi [12]	other results
C[C@H]1CN(CC[C@H]2CC[C@H](NC(=O)N(C)c3ccccc3)CC2)CCc2ccc(Cl)cc21	7.76	6.72	58.8%	75%	38.6%	–	inhibition ([4]; filed as antagonist): 82.3%
C[C@H]1CN(CC[C@H]2CC[C@H](NC(=O)N(C)C)CC2)CCc2ccc(Cl)cc21	9.30	8.23	–	59.6%	44.1%	7.84	Activity (Rattus norvegicus): Dose-dependent effect; microsomal CLint [7]: 59.7 µL/min/mg; microsomal CLint [8]: 42.4 µL/min/mg; half-life [9]: 23.2 min; half-life [10]: 32.7 min; pKi [11]: 7.59
C[C@H]1CN(CC[C@H]2CC[C@H](NC(=O)C3CC3)CC2)CCc2ccc(Cl)cc21	8.09	8.01	56.6%	33.2%	57.6%	6.72	–
CC1CN(CC[C@H]2CC[C@H](NC(=O)N(C)C)CC2)CCc2ccc(Cl)cc21 (mixture of isomers)	–	–	19.6%	25.8%	38%	–	inhibition [4]: 26.9%; inhibition (D(3) dopamine receptor [13]): 68%; inhibition (D(2) dopamine receptor [14]): 54.5%
C[C@H]1CN(CC[C@H]2CC[C@H](NC(=O)Nc3ccccc3)CC2)CCc2ccc(Cl)cc21	8.82	8.55	67%	–	53.8%	–	inhibition ([5]; filed as antagonist): 88.2%
COc1ccc2[nH]c([S+]([O-])Cc3ncc(C)c(OC)c3C)nc2c1 (centres undefined) [OMEPRAZOLE]	–	–	–	–	–	–	microsomal CLint [7]: 193 µL/min/mg; half-life [9]: 38.5 min
CN1CCN(C2=Nc3cc(Cl)ccc3Nc3ccccc32)CC1	–	–	–	–	–	–	Activity (Rattus norvegicus): Dose-dependent effect
C[C@@H]1CN(CC[C@H]2CC[C@H](NC(=O)N(C)C)CC2)CCc2ccc(Cl)cc21	6.71	6.54	72%	46.5%	48.3%	–	inhibition [4]: 83.9%
C[C@H]1CN(CC[C@H]2CC[C@H](N3C(=O)[C@@H]4[C@H](C3=O)[C@@H]3C=C[C@H]4C3)CC2)CCc2ccc(Cl)cc21	8.16	7.36	82.8%	–	74.4%	7.64	–
C[C@H]1CN(CC[C@H]2CC[C@H](NC(=O)C3CCCCC3)CC2)CCc2ccc(Cl)cc21	7.76	7.00	38.2%	36.8%	35.3%	–	inhibition [4]: 69.9%
CCCC(=O)N[C@H]1CC[C@H](CCN2CCc3ccc(Cl)cc3[C@@H](C)C2)CC1	8.09	7.08	52.7%	27%	18.7%	–	inhibition [4]: 81.3%
C[C@H]1CN(CC[C@H]2CC[C@H](N3C(=O)CC4(CCCC4)CC3=O)CC2)CCc2ccc(Cl)cc21	8.92	7.92	–	–	60.9%	8.37	pKi [11]: 7.79
C[C@H]1CN(CC[C@H]2CC[C@H](NC(=O)N3CCOCC3)CC2)CCc2ccc(Cl)cc21	8.74	8.54	50.6%	33.3%	48%	–	inhibition [4]: 86.1%
C[C@H]1CN(CC[C@H]2CC[C@H](NC(=O)[C@@H]3CCCN3)CC2)CCc2ccc(Cl)cc21	8.02	7.60	89%	60.1%	75.8%	7.13	–
C[C@H]1CN(CC[C@H]2CC[C@H](N3C(=O)CCC3=O)CC2)CCc2ccc(Cl)cc21	6.72	–	47.4%	62.4%	62.1%	7.03	inhibition (D(2) dopamine receptor [14]): 79.8%
C[C@H]1CN(CC[C@H]2CC[C@H](N3C(=O)c4ccccc4C3=O)CC2)CCc2ccc(Cl)cc21	–	8.24	36.3%	40.8%	37.2%	–	inhibition [4]: 82.6%; inhibition (D(3) dopamine receptor [13]): 82%
CCN(CC)C(=O)N[C@H]1CC[C@H](CCN2CCc3ccc(Cl)cc3[C@@H](C)C2)CC1	7.82	7.04	73.6%	69.2%	29.1%	–	inhibition [4]: 75.2%
C[C@H]1CN(CC[C@H]2CC[C@H](NC(=O)c3ccco3)CC2)CCc2ccc(Cl)cc21	8.74	7.71	–	–	–	7.97	–
C[C@H]1CN(CC[C@H]2CC[C@H](NC(=O)[C@@H]3CCCO3)CC2)CCc2ccc(Cl)cc21	7.72	7.69	69.6%	32.2%	36.4%	7.01	–
COc1ccc2c(c1)[C@]13CCCC[C@@H]1[C@H](C2)N(C)CC3 [DEXTROMETHORPHAN]	–	–	–	–	–	–	microsomal CLint [8]: 59.7 µL/min/mg; half-life [10]: 23.2 min
CCN(C)C(=O)N[C@H]1CC[C@H](CCN2CCc3ccc(Cl)cc3[C@@H](C)C2)CC1	8.14	7.62	85.9%	49.7%	43.5%	7.44	–
C[C@H]1CN(CC[C@H]2CC[C@H](NC(=O)N3CCCC3)CC2)CCc2ccc(Cl)cc21	8.96	8.20	87.4%	56.8%	60.3%	8.28	–
C[C@H]1CN(CC[C@H]2CC[C@H](N3C(=O)[C@H]4CCCC[C@H]4C3=O)CC2)CCc2ccc(Cl)cc21	8.03	7.85	76.9%	86.1%	63.2%	8.18	–
C[C@H]1CN(CC[C@H]2CC[C@H](N3C(=O)[C@@H]4[C@@H]5CC[C@@H](C5)[C@@H]4C3=O)CC2)CCc2ccc(Cl)cc21	8.48	7.50	80.8%	–	79.2%	7.60	–
